Data on 8 molecules can be found in ChEMBL document CHEMBL1137008, “Cancer preventive agents 9. Betulinic acid derivatives as potent cancer chemopreventive agents” (Bioorg Med Chem Lett, 2009).

Data set [1] can be described thus: Cytotoxicity against human Raji cells assessed as cell viability at 1000 molar ratio after 48 hrs by trypan blue staining method. The settings on record: read-out: Activity. Type of data set: cell-based. Put shortly: (§1)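 Raji cells (EBV genome-carrying, Burkitt's lymphoma) grown in RPMI-1640 with 10% FBS; incubated 48 h at 37 °C with 4 mM n-butyric acid, 32 pM TPA and test compound in DMSO at stated compound/TPA molar ratio; viability determined by Trypan blue staining.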

Data set [2] can be described thus: Cytotoxicity against human Raji cells assessed as cell viability at 500 molar ratio after 48 hrs by trypan blue staining method. The format is cell-based. Conditions: read-out: Activity. Put shortly: as §1
The nature of data set [3]: Cytotoxicity against human Raji cells assessed as cell viability at 100 molar ratio after 48 hrs by trypan blue staining method. Type of data set: cell-based. Conditions: read-out: Activity. Put shortly:
as §1

Data set [4] can be described thus: Cytotoxicity against human Raji cells assessed as cell viability at 10 molar ratio after 48 hrs by trypan blue staining method. The format is cell-based. Conditions: read-out: Activity. The method, boiled down:
as §1

Data set [5] concerns Raji. Briefly: Inhibition of TPA-induced EBV-early antigen activation in human Raji cells assessed as EA induction at 1000 molar ratio after 48 hrs relative to TPA. Conditions: human gammaherpesvirus 4. Also on record: scale not given: the % may be the effect or the level left. The format is cell-based. The method, boiled down:
(§2)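 Raji cells (virus non-producer, spontaneous EA activation <0.1%) incubated 48 h at 37 °C with 4 mM n-butyric acid plus 32 pM TPA and compound in DMSO; smears stained by indirect immunofluorescence with NPC patient EBV-EA-positive serum, ≥500 cells counted; EA-positive cells expressed relative to butyrate+TPA control (100%); triplicates; IC50 as mol ratio to 32 pmol TPA.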

Data set [6] relates to Raji. As to the kind of experiment: Inhibition of TPA-induced EBV-early antigen activation in human Raji cells assessed as EA induction at 500 molar ratio after 48 hrs relative to TPA. The format is cell-based. Set-up: scale not given: the % may be the effect or the level left. Conditions: human gammaherpesvirus 4. The method, boiled down: as §2
In data set [7] the test system is Raji. As to the kind of experiment: Inhibition of TPA-induced EBV-early antigen activation in human Raji cells assessed as EA induction at 100 molar ratio after 48 hrs relative to TPA. Type of data set: cell-based. Also on record: scale not given: the % may be the effect or the level left. The settings on record: human gammaherpesvirus 4. The method, boiled down:
as §2

The subject of data set [8] is Raji. As to the kind of experiment: Inhibition of TPA-induced EBV-early antigen activation in human Raji cells assessed as EA induction at 10 molar ratio after 48 hrs relative to TPA. Type of data set: cell-based. Also on record: scale not given: the % may be the effect or the level left. The settings on record: human gammaherpesvirus 4. Put shortly:
as §2

Data set [9] can be described thus: Inhibition of TPA-induced EBV-early antigen activation in human Raji cells assessed as EA induction after 48 hrs relative to TPA. The format is cell-based, human gammaherpesvirus 4. Put shortly: as §2

Molecules are shown by their SMILES. A value given as a limit tells only on which side of the number the result lay.

Consider `C=C(C)[C@@H]1CC[C@]2(C(=O)O)CC[C@]3(C)[C@H](CC[C@@H]4[C@@]5(C)CC(=O)C(C)(C)[C@@H]5CC[C@]43C)[C@@H]12`, for which the viability at 48 h, 1000 molar ratio in data set [1] turned out to be 60%. Moreover, the viability at 48 h, 500 molar ratio in data set [2] is above 80%. In [3], the viability at 48 h, 100 molar ratio was above 80%. Moreover, in data set [4], the viability at 48 h, 10 molar ratio was above 80%. Besides, the Activity came out at 10.1% in the data set on Raji [5], 36.4% in the data set with Raji [6], 74.3% in the data set with Raji [7] and 100% in the data set on Raji [8]. Also, in data set [9], the IC50 was 442 molar ratio.

Regarding `C=C(C)[C@@H]1CC[C@]2(C(=O)O)CC[C@]3(C)[C@H](CC[C@@H]4[C@@]5(C)CC[C@H](OC(=O)C=C(C)C)C(C)(C)[C@@H]5CC[C@]43C)[C@@H]12`, the viability at 48 h, 1000 molar ratio in data set [1] was 70%. For the same molecule, the viability at 48 h, 500 molar ratio in data set [2] is above 80%. For the same molecule, the viability at 48 h, 100 molar ratio in data set [3] is above 80%. Also, in data set [4], the viability at 48 h, 10 molar ratio was above 80%. Further, the Activity with Raji [5] was found to be 0%; in the data set with Raji [6], 23.5%; in the data set with Raji [7], 62.5%; in the data set on Raji [8], 88.7%. Moreover, the IC50 in [9] worked out at 285 molar ratio.

In the case of `C=C(C)[C@@H]1CC[C@]2(C(=O)O)CC[C@]3(C)[C@H](CC[C@@H]4[C@@]5(C)CC[C@H](OC(=O)/C=C/C)C(C)(C)[C@@H]5CC[C@]43C)[C@@H]12`, the viability at 48 h, 1000 molar ratio in [1] came out at 70%. For the same molecule, the viability at 48 h, 500 molar ratio in [2] was above 80%. Further, in [3], the viability at 48 h, 100 molar ratio was above 80%. Further, the viability at 48 h, 10 molar ratio in [4] was above 80%. For the same molecule, the Activity with Raji [5] was determined as 0%; in the data set on Raji [6], 26.2%; with Raji [7], 66.7%; in the data set on Raji [8], 91.6%. Moreover, the IC50 in data set [9] amounted to 299 molar ratio.

Take `C=C(C)[C@@H]1CC[C@]2(C(=O)O)CC[C@]3(C)[C@H](CC[C@@H]4[C@@]5(C)C[C@H](OC(=O)CC(C)(C)C(=O)O)C(C)(C)[C@@H]5CC[C@]43C)[C@@H]12`: in data set [1], the viability at 48 h, 1000 molar ratio is 60%. Further, the viability at 48 h, 500 molar ratio in data set [2] was above 80%. Further, the viability at 48 h, 100 molar ratio in data set [3] was above 80%. Besides, the viability at 48 h, 10 molar ratio in [4] is above 80%. The Activity with Raji [5] came out at 5.7%; with Raji [6], 35.6%; in the data set on Raji [7], 73.1%; with Raji [8], 95.3%. The IC50 in [9] was 352 molar ratio.

Regarding `C=C(C)[C@@H]1CC[C@]2(C(=O)O)CC[C@]3(C)[C@H](CC[C@@H]4[C@@]5(C)CC[C@H](OC(=O)CCCCCCC/C=C\CCCCCCCC)C(C)(C)[C@@H]5CC[C@]43C)[C@@H]12`, in data set [1], the viability at 48 h, 1000 molar ratio came to 60%. Also, the viability at 48 h, 500 molar ratio in [2] is above 80%. Moreover, in data set [3], the viability at 48 h, 100 molar ratio is above 80%. Also, in data set [4], the viability at 48 h, 10 molar ratio is above 80%. The Activity came out at 4.8% in the data set on Raji [5], 33.7% with Raji [6], 72.4% in the data set with Raji [7] and 92.5% with Raji [8]. In addition, the IC50 in data set [9] was 344 molar ratio.

In the case of `C=C(C)[C@@H]1CC[C@]2(C(=O)O)CC[C@]3(C)[C@H](CC[C@@H]4[C@@]5(C)CC[C@H](OC(=O)C[C@@H](C)C(=O)O)C(C)(C)[C@@H]5CC[C@]43C)[C@@H]12`, the viability at 48 h, 1000 molar ratio in [1] stood at 60%. Besides, the viability at 48 h, 500 molar ratio in [2] is above 80%. Besides, in data set [3], the viability at 48 h, 100 molar ratio was above 80%. In data set [4], the viability at 48 h, 10 molar ratio was above 80%. Also, the Activity in the data set with Raji [5] worked out at 0%; with Raji [6] it was 31.8%; with Raji [7] it was 71.2%; in the data set with Raji [8], 94.7%. Besides, the IC50 in data set [9] was 309 molar ratio.

In the case of `C=C(C)[C@@H]1CC[C@]2(C(=O)O)CC[C@]3(C)[C@H](CC[C@@H]4[C@@]5(C)CC[C@H](OC(=O)CCC/C=C\C/C=C\C/C=C\C/C=C\C/C=C\CC)C(C)(C)[C@@H]5CC[C@]43C)[C@@H]12`, in [1], the viability at 48 h, 1000 molar ratio came to 60%. Besides, the viability at 48 h, 500 molar ratio in data set [2] is above 80%. Also, in data set [3], the viability at 48 h, 100 molar ratio was above 80%. The viability at 48 h, 10 molar ratio in [4] was above 80%. Moreover, the Activity was 15.3% in the data set on Raji [5], 50.4% in the data set with Raji [6], 80.1% in the data set with Raji [7] and 100% in the data set on Raji [8]. Moreover, the IC50 in data set [9] is 523 molar ratio.

Regarding `C=C(C)[C@@H]1CC[C@]2(C(=O)O)CC[C@]3(C)[C@H](CC[C@@H]4[C@@]5(C)[C@@H](C(=O)O)[C@H](O)C(C)(C)[C@@H]5CC[C@]43C)[C@@H]12` [CEANOTHIC ACID], the viability at 48 h, 1000 molar ratio in data set [1] is 60%. Further, the viability at 48 h, 500 molar ratio in [2] was above 80%. Besides, in data set [3], the viability at 48 h, 100 molar ratio is above 80%. Also, the viability at 48 h, 10 molar ratio in [4] was above 80%. Further, the Activity in the data set on Raji [5] was found to be 8.5%; in the data set on Raji [6], 35.7%; with Raji [7] it was 72.1%; in the data set with Raji [8], 100%. Further, the IC50 in [9] is 400 molar ratio.
